# CHOP UPR activ: apoptotic UPR (CHOP) activation; activation, % at 10 µM; actives 0.34% (n = 330,000); CHO-CHOP luciferase reporter, luminescence; percent of tunicamycin response over DMSO baseline;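 active = at 10 µM dose, activation of 40% or more, normalized to positive control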;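 note: 100% = tunicamycin at 10 µg/mL and 0% = DMSO alone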
#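 Dosing – one dose, 10 µM in 0.5% DMSO · System – CHO-CHOP cells, stable luciferase reporter of PERK-eIF2a-CHOP signalling · Input – 500 cells/well · Control set – tunicamycin 10 µg/mL final as positive, DMSO-only wells as negative · Timing – 6 h compound treatment, 37 °C · Measure – % activation vs tunicamycin · Technique – luminescence read with Steady-Glo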
# CHOP inh: blocks CHOP induction under ER stress | CHO-K1 CHOP-promoter luciferase, tunicamycin-induced, 15-18 h | inhibition, % at 10 µM | actives 3.8% (n = 220,000) | AID 2732;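 active = compounds that reduced the stress-induced luciferase reporter signal by more than about 70% of percent inhibition, limit read from the data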;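 note: 0% = tunicamycin plus vehicle and 100% = wells without tunicamycin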
# NOD2 RIPK2 PPI: NOD2-RIPK2 protein interaction inhibition; actives 0.38% (n = 360,000); inhibition, % at 4.98 µM; CHO BLA complementation NOD2-RIPK2, CCF4 ratio; in the data active = inhibition above about 21%;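 note: 0% = vehicle only and 100% = reference blocker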
# TLR4-MyD88 BLA: blocks binding of human TLR4 to MyD88 | HeLa CL3-4 TLR4/MyD88 BLA complementation, FRET ratio | actives 0.18% (n = 200,000) | inhibition, % at 8.4 µM; in the data active = inhibition above about 25%;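 note: 0% = vehicle and 100% = reference inhibitor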
# XBP1 UPR activ: adaptive UPR (XBP1) activation. actives 0.33% (n = 330,000). activation, % at 20 µM. CHO-XBP1 luciferase reporter, IRE1-XBP1 UPR activation, luminescence; percent of tunicamycin response, DMSO as zero;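 active = versus positive control, 20 µM dose yields 30% or more activation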;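 note: 100% = tunicamycin at 10 µg/mL and 0% = DMSO only wells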
#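 Test system: CHO-XBP1 luciferase reporter cells | Buffer or medium: Serum-containing F12 medium, 10% FBS | Schedule: 6 h compound exposure at 37 °C, 5% CO2 | Detection: Steady-Glo luciferase glow luminescence, 10 min after reagent addition | Read-out basis: Activation, % of tunicamycin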
# TLR9-MyD88 inh: blocks human TLR9 binding to MyD88 | CHO BLA complementation TLR9-MyD88, CCF4 FRET ratio | AID 504734 | Q9NR96+Q99836 | inhibition, % at 4.98 µM | actives 0.21% (n = 340,000);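 active = inhibition above the mean over all tested compounds plus 3 SD, cut at about 21% in these data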;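 note: 0% = DMSO only wells and 100% = clavulanate BLA inhibitor control wells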
# CHOP confirm: confirmation of CHOP induction inhibitors. actives 45% (n = 2,100). shares compounds with CHOP inh. CHO-CHOP promoter luciferase reporter, tunicamycin-induced, luminescence. inhibition, % at 10 µM;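 active = mean of three repeat readings of reporter signal inhibition above a set limit, cut at about 70% in these data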;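 note: 0% = tunicamycin plus vehicle and 100% = wells lacking tunicamycin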
# UPR CHOP confirm: confirmation of apoptotic unfolded protein response (CHOP) activators; shares compounds with CHOP UPR activ; CHO-CHOP cells, CHOP-luciferase reporter luminescence; percent of tunicamycin response, DMSO as zero; activation, % at 10 µM; actives 64% (n = 1,000); in the data active = activation above about 33%;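 note: 0% = DMSO wells and 100% = tunicamycin 10 µg/mL wells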
# UPR XBP1 confirm: adaptive UPR (XBP1) activation, confirmed; shares compounds with XBP1 UPR activ; CHO-XBP1 IRE1-XBP1 luciferase reporter, luminescence; activation, % at 20 µM; actives 63% (n = 1,000);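 active = reporter signal at least 30% of the positive control's activation in two or more of four replicate wells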;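 note: plate controls were DMSO negative control for no effect and tunicamycin 10 µg/mL positive control for full effect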
# TLR9-MyD88 cf: TLR9-MyD88 interaction inhibition, confirmation. shares compounds with TLR9-MyD88 inh. CHO TLR9/MyD88 BLA complementation, CCF4 FRET ratio. AID 540250. inhibition, % at 4.98 µM. actives 51% (n = 680);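 active = mean inhibition across three repeats above about 21% taken from the earlier screen, limit read from the data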;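 note: blue over green emission ratio reports constitutive TLR9 MyD88 association via BLA complementation; 0% = DMSO vehicle wells and 100% = clavulanate BLA inhibitor wells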
# BLA counter-1: beta-lactamase reporter inhibition, counter-screen artifact. shares compounds with TLR9-MyD88 inh. CHO-BLA cells, CCF4 FRET ratio, BLA reporter. inhibition, % at 4.98 µM. actives 7% (n = 680);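 active = mean inhibition above a 50% cutoff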;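 note: counterscreen of TLR9-MyD88 hits on CMV-driven BLA in CHO-K1 cells; 0% = DMSO alone and 100% = clavulanate blocking BLA; higher means less blue over green ratio so more BLA blockade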
# TLR9 CHO tox: counter-screen for TLR9-MyD88 inhibitors: cytotoxicity in CHO cells | shares compounds with TLR9-MyD88 inh | luminescence | inhibition, % at 4.98 µM | actives 39% (n = 680); in the data active = inhibition above about 11%
# NOD2-RIPK2 conf: NOD2-RIPK2 interaction inhibition confirmed. CHO cells, NOD2-RIPK2 BLA complementation, CCF4 FRET. shares compounds with NOD2 RIPK2 PPI. inhibition, % at 4.98 µM. AID 624370. actives 70% (n = 1,200);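 active = mean inhibition across replicates above a set limit taken from the earlier primary screen, cut at about 21% in these data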;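 note: 0% = DMSO-only wells and the high end = clavulanate BLA-blocked wells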
# BLA counter-2: hits BLA reporter in NOD2-RIPK2 inhibitor counterscreen; actives 57% (n = 1,200); AID 624371; inhibition, % at 4.98 µM; shares compounds with NOD2 RIPK2 PPI; CHO BLA reporter, CCF4 FRET ratio;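 active = mean inhibition above the low-control mean inhibition plus three low-control SD, cut at about 11% in these data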;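 note: 0% = DMSO only wells and 100% = clavulanate high control wells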
# * = called active by the depositor; x = no result shown. Many of the other results were omitted from the sample, so hits are more common in it than they were.
SMILES,CHOP UPR activ,CHOP inh,NOD2 RIPK2 PPI,TLR4-MyD88 BLA,XBP1 UPR activ,TLR9-MyD88 inh,CHOP confirm,TLR9-MyD88 cf,BLA counter-1,TLR9 CHO tox,NOD2-RIPK2 conf,BLA counter-2,others
O=C1CCCC/C1=C/Nc1cccc(C(F)(F)F)c1,1,-19,-18,-18,0,9,x,x,x,x,x,x,
Cc1ccnc(N2C3CCC2CC(O)(c2ccccc2)C3)n1 (centres undefined),0,-5,2,6,-2,2,x,x,x,x,x,x,
COC(=O)c1c(NC(=O)Cc2cccs2)sc2c1CCC(C)C2 (centres undefined),5,-4,-2,7,25,-3,x,x,x,x,x,x,
O=C(OCn1ncc(Cl)c(Cl)c1=O)c1cccc(C(F)(F)F)c1,-11,107*,48*,17,-7,30*,120*,24*,12,97*,x,x,
O=C(OCn1ncc(Br)c(Br)c1=O)c1ccccc1Cl,-11,111*,82*,14,-8,32*,124*,36*,24,100*,x,x,
CCOc1cc(/C=N/NC(=O)C(N)=O)cc(Br)c1O,-2,22,7,4,-2,0,x,x,x,x,x,x,
CC(C)CC1(C)NC(=O)N(CC(=O)Nc2ccccc2Br)C1=O (centres undefined),-1,x,-13,x,-2,-15,x,x,x,x,x,x,
CN(C)c1ccc(/C=C2\SC(=O)N(CCc3nnc(N)s3)C2=O)cc1,-9,100*,24*,x,-8,5,127*,x,x,x,22*,13*,
CCOc1ccc(C2C=C(c3ccc(C)cc3)Nc3nnnn32)cc1 (centres undefined),12,107*,45*,3,6,62*,77*,-1,-3,2,-4,0,
Cc1ccc(-c2csc(NC(=O)C3=NN(C4CCS(=O)(=O)C4)C(=O)CC3)n2)cc1 (centres undefined),1,1,-6,x,-1,1,x,x,x,x,x,x,
Cc1cc(C)c2c(=O)n(CC(=O)Nc3ccc(Cl)cc3)sc2n1,3,104*,31*,x,-1,18,18,x,x,x,36*,6,
O=C(Nc1ccncc1)C1COc2ccccc2O1 (centres undefined),-1,-6,3,-6,-2,2,x,x,x,x,x,x,
CCOC(=O)c1c(C)nc(C)c(C(=O)OCC)c1-c1ccc(OC)cc1,-1,-13,-6,-1,-3,-11,x,x,x,x,x,x,
COC(=O)c1cn[nH]c1NC(=S)Nc1ccc(Cl)c(Cl)c1,3,97*,9,-1,-2,22*,24,21,13,6,x,x,
Cc1cccc(N2CCN(c3cccc(C)c3)C2c2cccnc2)c1,3,x,-10,2,-3,0,x,x,x,x,x,x,
O=Nc1c(O)n(Cc2ccc(Cl)c(Cl)c2)c2ccccc12,-1,107*,34*,7,2,28*,4,11,11,17*,56*,42*,
O=c1c(Cl)c(Cl)cnn1-c1ccccc1,x,101*,23*,24,x,24*,96*,21*,13,98*,35*,9,
CC(=O)/C(=C/N(C)C)C(=O)Nc1ccc(Cl)cc1Cl,1,12,3,-10,2,-1,x,x,x,x,x,x,
Cc1cccc(Nc2nc(Cl)ncc2F)c1C,1,x,-7,x,-2,-5,x,x,x,x,x,x,
Cc1ccc(S(=O)(=O)NC2CCCCCCC2)cc1,-1,x,2,x,-3,-1,x,x,x,x,x,x,
CC(C)Oc1cc(O)c2c(=O)c(-c3ccc(O)cc3)coc2c1,8,x,-10,-17,6,6,20,x,x,x,x,x,
Cc1ccc(Nc2nc(N)c([N+](=O)[O-])c(NCc3ccco3)n2)cc1,6,101*,25*,10,5,-4,24,x,x,x,8,-2,
CCCCS(=O)(=O)/C=C\C=C/S(=O)(=O)CCCC,-12,x,91*,13,-10,34*,127*,37*,35,100*,x,x,
Cc1ccc(NN2C(=O)C=C(c3ccccc3)C2=O)cc1,54*,107*,84*,-3,-10,x,-139,x,x,x,86*,1,UPR CHOP confirm=172*
Cc1ccc(NC(=O)c2cc(N3C(=O)C=CC3=O)ccc2N2CCOCC2)cc1Cl,x,100*,-1,1,x,32*,-19,55*,18,97*,x,x,
SMILES,CHOP UPR activ,CHOP inh,NOD2 RIPK2 PPI,TLR4-MyD88 BLA,XBP1 UPR activ,TLR9-MyD88 inh,CHOP confirm,TLR9-MyD88 cf,BLA counter-1,TLR9 CHO tox,NOD2-RIPK2 conf,BLA counter-2,others
COc1ccc(NC(=O)/C(Cl)=C(/Cl)S(=O)Cc2ccc(Cl)cc2)cn1 (centres undefined),-11,107*,68*,25,-9,54*,140*,56*,36,99*,x,x,
N#C/C(=C/c1ccc(N2CCCCCC2)o1)c1ccc(Cl)cc1,92*,103*,39*,21,-1,24*,31,9,9,84*,28*,14*,UPR CHOP confirm=17
CC1=C(C)/C(=N\OS(=O)(=O)c2ccc(C)cc2)C=CC1=O,x,108*,58*,-4,x,3,104*,x,x,x,54*,4,
CCC(Oc1cc(Cl)ccc1Cl)C(=O)NNC(=O)CCC(=O)O (centres undefined),-1,7,5,-3,-3,-3,x,x,x,x,x,x,
CCOc1cccc(C(=O)Nc2cccc(-c3nnc(-c4ccc(C)cc4)o3)c2)c1,136*,105*,-8,-8,162*,-1,103*,x,x,x,x,x,UPR CHOP confirm=54*;UPR XBP1 confirm=160*
CCCCC(CC)C(=O)N1CCN(C(=O)c2ccco2)CC1 (centres undefined),18,-5,0,-15,-3,4,x,x,x,x,x,x,
